Assay results taken from ChEMBL document CHEMBL1138288, “2-phenylimidazopyridines, a new series of Golgi compounds with potent antiviral activity” (J Med Chem, 2007).
pIC50: −log10 of the molar value. Calls of active or inactive are those of the source. No cut-off for these calls is given here.

How the values were obtained:
[1] = Inhibition of IgE production in antigen-sensitized BALB/c mouse spleen cells; format: functional, tissue-based
San Angelo virus = experiment: Antiviral activity against San Angelo virus-infected Vero cells; format: functional, organism-based
Human alphaherpesvirus 2 [2] = experiment: Antiviral activity against HSV2-infected Vero cells; format: functional, organism-based
Enterovirus = experiment: Antiviral activity against Rhinovirus-infected HeLa-H1 cells; format: functional, organism-based
Vaccinia virus = experiment: Antiviral activity against Vaccinia virus-infected Vero cells; format: functional, organism-based, Orthopoxvirus vaccinia
Simian virus 40 = experiment: Antiviral activity against SV40-infected Vero cells; format: functional, organism-based; settings: Betapolyomavirus macacae
Summary of the method: (§1)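 Cells were seeded at about 50 000/well and infected 24 h later at MOI 0.1 or less, with drug added alongside. Once infectivity was evident, cells were washed and stained with methylene blue/carbol fuchsin in methanol for 10 min at room temperature.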

Modoc virus = experiment: Antiviral activity against Modoc virus-infected HeLa-H1 cells; format: functional, organism-based
Murine hepatitis virus = experiment: Antiviral activity against mouse hepatitis virus-infected NCTC clone-1469 cells; format: functional, organism-based; summary of the method: as §1
[3] = tested on: Vesicular stomatitis virus; experiment: Antiviral activity against VSV-infected Vero cells; format: functional, organism-based
[4] = tested on: California encephalitis virus; experiment: Antiviral activity against California encephalitis virus-infected Vero cells; format: functional, cell-based
[5] = Selectivity ratio, IC50 for vaccinia virus-infected Vero cells to IC50 for inhibition of IgE production in antigen-sensitized BALB/c mouse spleen cells; format: functional
[6] = Selectivity ratio, IC50 HSV2-infected Vero cells to IC50 for inhibition of IgE production in antigen-sensitized BALB/c mouse spleen cells; format: functional
Human alphaherpesvirus 2 [7] = experiment: Antiviral activity against HSV2 MS-infected IAF/HA-HO guinea pig assessed as suppression of vesicle formation at 2% applied topically four times a day for 3 days; format: functional, organism-based
Summary of the method: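 Six hairless guinea pigs were each inoculated at three back sites with HSV-2 MS strain. Sites received drug at 2% in vehicle, vehicle alone, or nothing, rotated between sites so each animal was its own control. Vehicle was 38% Gelucire 44/14, 38% PEG 400, 10% Tween 80 and 10% N-methylpyrrolidinone. Dosing was topical, four times daily at about 2.5 h intervals. Vesicle formation was assessed on day 4 after inoculation.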

[8] = California encephalitis virus, Vero

Row | Compound | pIC50 ([1]; Mus musculus, BALB/c, Spleen) | pIC50 (San Angelo virus; San Angelo virus, Vero) | pIC50 (Human alphaherpesvirus 2 [2]; Human alphaherpesvirus 2, Vero) | pIC50 (Enterovirus; Enterovirus, HeLa H1) | pIC50 (Vaccinia virus; Orthopoxvirus vaccinia, Vero) | pIC50 (Simian virus 40) | pIC50 (Modoc virus) | pIC50 (Murine hepatitis virus; Murine coronavirus) | pIC50 [3] | pIC50 [4, 8] | Ratio IC50 [5] | Ratio IC50 [6] | Activity (Human alphaherpesvirus 2 [7]) | pIC50 [1] | pIC50 (San Angelo virus; vero) | pIC50 (Human alphaherpesvirus 2 [2]; vero) | pIC50 (Enterovirus; hela-h1) | pIC50 (Vaccinia virus; vero) | pIC50 (Murine hepatitis virus) | pIC50 ([4]; vero)
1 | O=C(Nc1ccccn1)c1ccc2[nH]c(-c3ccc(NC(=O)C45CC6CC(CC(C6)C4)C5)cc3F)nc2c1 | 8.00 | 6.70 | 6.82 | 6.40 | 6.22 | < 5.70 | 7.22 | 7.22 | < 5.70 | 6.70 |  |  |  |  |  |  |  |  |  | 
2 | O=C(Nc1ccccn1)c1ccc2[nH]c(-c3ccc(NC(=O)[C@]45CC6CC(C4)[C@@H](O)C(C6)C5)cc3)nc2c1 | 8.00 | 6.87 | 5.82 | 6.70 | 5.74 | < 5.70 | 6.40 | 7.00 | < 5.70 | 7.22 | 150 | 150 |  |  |  |  |  |  |  | 
3 | O=C(Nc1ccc(-c2nc3cc(C(=O)NC45CC6CC(CC(C6)C4)C5)ccc3[nH]2)cc1)c1ccc(Cl)c(Cl)c1 | 9.00 | 8.22 | 7.70 | 7.70 | 7.70 | < 5.70 | 8.22 | 8.10 | < 5.70 | 7.70 |  |  |  |  |  |  |  |  |  | 
4 | O=C(Nc1ccc(-c2nc3cc(C(=O)NC45CC6CC(C4)C(=O)C(C6)C5)ncc3[nH]2)cc1)c1ccc(Cl)cc1 | 9.82 | 6.87 | 7.40 | 7.70 | 7.40 | < 5.70 | < 6.22 | 7.00 | 6.00 | 6.70 |  |  |  |  |  |  |  |  |  | 
5 | O=C(NC12CC3CC(C1)C(=O)C(C3)C2)c1cc2nc(-c3ccc(NC(=O)C45CC6CC(CC(O)(C6)C4)C5)cc3)[nH]c2cn1 | 6.85 | 6.70 | < 5.70 | 7.00 | < 5.70 | < 5.70 | < 6.22 | < 6.22 | < 5.70 | 6.70 |  |  |  |  |  |  |  |  |  | 
6 | O=C(Nc1ccc(-c2nc3cc(NC(=O)C45CC6CC(CC(C6)C4)C5)ncc3[nH]2)cc1)C12CC3CC(C1)C(O)C(C3)C2 (centres undefined) | 9.00 | 7.22 | 7.22 | 8.00 | 6.92 | < 5.70 | 7.70 | 7.70 | 6.00 | 6.70 |  |  |  |  |  |  |  |  |  | 
7 | O=C(Nc1ccc(-c2nc3cc(NC(=O)C4CCCCC4)ncc3[nH]2)cc1)C1CCCCC1 | 8.82 | 7.70 | 7.70 | 7.22 | 7.22 | < 5.70 | 8.22 | 7.82 | < 5.70 | 7.22 |  |  |  |  |  |  |  |  |  | 
8 | O=C(Nc1ccc(-c2nc3cc(NC(=O)C45CC6CC(CC(C6)C4)C5)ncc3[nH]2)cc1)C12CC3CC(CC(C3)C1)C2 | 9.00 | 8.22 | 8.30 | 8.00 | 8.00 | < 5.70 | 7.70 | 8.10 | < 5.70 | 8.22 |  |  | Active |  |  |  |  |  |  | 
9 | O=C1C2CC3CC1CC(C(=O)Nc1ccc(-c4nc5cc(NC(=O)C67CC8CC(CC(C8)C6)C7)ncc5[nH]4)cc1)(C3)C2 | 8.40 | 6.70 | 6.60 | < 5.70 | 6.40 | < 5.70 | < 6.22 | 6.70 | < 5.70 | 6.70 |  |  |  |  |  |  |  |  |  | 
10 | O=C1C2CC3CC1CC(C(=O)Nc1ccc(-c4nc5cc(NC(=O)C67CC8CC(C6)C(=O)C(C8)C7)ncc5[nH]4)cc1)(C3)C2 | 7.35 | 6.70 | < 5.70 | < 5.70 | < 5.70 | 6.00 | < 6.22 | < 6.22 | < 5.70 | 6.70 |  |  |  |  |  |  |  |  |  | 
11 | O=C(Nc1ccc(-c2nc3cc(NC(=O)C45CC6CC(C4)C(O)C(C6)C5)ncc3[nH]2)cc1)C12CC3CC(CC(C3)C1)C2 (centres undefined) | 9.82 | 7.22 | 7.05 | 7.70 | 6.40 | 6.00 | 7.70 | 6.70 | < 5.70 | 7.22 |  |  |  |  |  |  |  |  |  | 
12 | O=C(Nc1cc2nc(-c3ccc(NC(=O)C45CC6CC(CC(C6)C4)C5)cc3)[nH]c2cn1)c1ccccn1 | 8.00 | 7.22 | 7.12 | 7.22 | 6.30 | < 5.70 | 7.22 | 7.22 | 6.00 | 7.22 |  |  |  |  |  |  |  |  |  | 
13 | O=C(Nc1ccc(-c2nc3cc(NC(=O)C4CCCCC4)ccc3[nH]2)cc1)c1ccc(Cl)c(Cl)c1 | 8.52 | 7.22 | 7.22 | 6.70 | 6.22 | < 5.70 | 7.70 | 7.70 | < 5.70 | 6.70 |  |  |  |  |  |  |  |  |  | 
14 | O=C(NC12CC3CC(CC(C3)C1)C2)c1ccc2[nH]c(-c3ccc(NC(=O)C45CC6CC(CC(C6)C4)C5)cc3)nc2c1 | 8.30 | 7.70 | 7.40 | 7.70 | 6.22 | < 5.70 | 7.22 | 7.70 | < 5.70 | 7.22 |  |  |  |  |  |  |  |  |  | 
15 | O=C(Nc1ccc(-c2nc3cc(C(=O)NC45CC6CC(CC(C6)C4)C5)ncc3[nH]2)cc1)c1ccc(Cl)cc1 | 8.52 | 7.70 | 7.70 | 6.40 | 7.40 | < 5.70 | 7.70 | 7.22 | < 5.70 | 7.22 |  |  |  |  |  |  |  |  |  | 
16 | O=C(Nc1ccccn1)c1cc2nc(-c3ccc(NC(=O)C45CC6CC(CC(C6)C4)C5)cc3)[nH]c2cn1 | 6.92 | 7.40 | 6.22 | 6.70 | 5.82 | < 5.70 | 6.22 | 7.30 | < 5.70 | 7.40 |  |  |  |  |  |  |  |  |  | 
17 | O=C(Nc1ccccn1)c1ccc2[nH]c(-c3ccc(NC(=O)C45CC6CC(CC(C6)C4)C5)cc3)nc2c1 (stereo in doubt; 1d) |  |  |  |  |  |  |  |  |  |  | 25 | 25 |  | 7.92 | 6.70 | 6.52 | 6.70 | 6.52 | 7.52 | 6.70
18 | O=C(Nc1ccccn1)c1ccc2[nH]c(-c3ccc(NC(=O)C45CC6CC(CC(C6)C4)C5)cc3)nc2c1 (stereo in doubt; 1h) |  |  |  |  |  | < 5.70 | 7.22 | 7.70 | < 5.70 |  |  |  |  | 8.40 | 7.70 | 7.52 | 7.70 | 7.40 |  | 7.22
19 | O=C(NC12CC3CC(CC(C3)C1)C2)c1cc2nc(-c3ccc(NC(=O)C45CC6CC(CC(C6)C4)C5)cc3)[nH]c2cn1 | 8.00 | 7.22 | 7.52 | 7.40 | 6.85 | < 5.70 | 7.00 | 7.70 | < 5.70 | 7.22 |  |  |  |  |  |  |  |  |  | 
20 | CC(=O)OC1CCC(C(=O)Nc2ccc(-c3nc4cc(NC(=O)C5CCC(OC(C)=O)CC5)ccc4[nH]3)cc2)CC1 (centres undefined) | 6.00 | < 5.70 | < 5.70 | < 5.70 | < 5.70 | 5.82 | < 6.22 | < 6.22 | 6.00 | < 5.70 |  |  |  |  |  |  |  |  |  | 
21 | CC(=O)OC1C2CC3CC1CC(C(=O)Nc1ccc(-c4nc5cc(C(=O)Nc6ccccn6)ccc5[nH]4)cc1)(C3)C2 (centres undefined) | 8.00 | 7.22 | 6.00 | 6.70 | 5.82 | < 5.70 | 6.70 | < 6.22 | < 5.70 | 6.89 | >100 | >100 |  |  |  |  |  |  |  | 
22 | O=C(Nc1ccc(-c2nc3cc(NC(=O)C45CC6CC(CC(C6)C4)C5)ccc3[nH]2)cc1)C12CC3CC(CC(C3)C1)C2 | 9.00 | 7.22 | 7.70 | 7.22 | 6.40 | 5.92 | 7.70 | 7.92 | < 5.70 | 7.52 |  |  |  |  |  |  |  |  |  | 
23 | O=C(Nc1ccc(-c2nc3cc(NC(=O)C4CCCCC4)ccc3[nH]2)cc1)C1CCCCC1 | 8.30 | 6.70 | 6.77 | 6.80 | 6.70 | 6.00 | 7.30 | 7.70 | 6.00 | 6.70 |  |  |  |  |  |  |  |  |  | 
